Measurements pooled from the literature.
Target: Serine/threonine-protein kinase TAO1 (TAOK1, Homo sapiens, UniProt Q7L7X3)
Residues used in one study (Q7L7X3 1-1001): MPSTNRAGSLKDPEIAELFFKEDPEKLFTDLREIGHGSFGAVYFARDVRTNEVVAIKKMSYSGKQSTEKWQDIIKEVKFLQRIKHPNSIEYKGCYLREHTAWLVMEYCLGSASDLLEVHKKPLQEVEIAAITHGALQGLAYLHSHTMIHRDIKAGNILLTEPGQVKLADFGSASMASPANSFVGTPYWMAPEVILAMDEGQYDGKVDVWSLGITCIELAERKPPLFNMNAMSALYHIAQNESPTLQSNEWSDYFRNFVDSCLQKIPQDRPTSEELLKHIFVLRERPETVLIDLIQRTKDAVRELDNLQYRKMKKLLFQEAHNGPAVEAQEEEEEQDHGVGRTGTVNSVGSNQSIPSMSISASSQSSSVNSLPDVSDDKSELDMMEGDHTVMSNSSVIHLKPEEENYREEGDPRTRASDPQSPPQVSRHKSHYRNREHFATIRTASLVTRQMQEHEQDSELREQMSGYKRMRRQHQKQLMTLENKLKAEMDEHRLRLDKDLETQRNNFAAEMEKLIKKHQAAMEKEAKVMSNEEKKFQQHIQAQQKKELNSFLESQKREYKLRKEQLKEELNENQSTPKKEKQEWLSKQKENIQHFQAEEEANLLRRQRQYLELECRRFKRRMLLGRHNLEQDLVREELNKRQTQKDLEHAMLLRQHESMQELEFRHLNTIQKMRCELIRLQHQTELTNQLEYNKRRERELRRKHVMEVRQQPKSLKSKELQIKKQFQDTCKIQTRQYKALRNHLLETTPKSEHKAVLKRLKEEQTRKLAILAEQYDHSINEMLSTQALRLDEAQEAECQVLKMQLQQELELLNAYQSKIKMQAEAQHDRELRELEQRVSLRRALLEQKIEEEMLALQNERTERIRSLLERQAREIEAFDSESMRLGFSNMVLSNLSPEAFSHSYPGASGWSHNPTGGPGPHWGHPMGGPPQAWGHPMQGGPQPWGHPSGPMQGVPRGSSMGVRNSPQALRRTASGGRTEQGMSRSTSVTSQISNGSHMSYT

`O=C(c1ccc(Nc2ncc(Cl)c(-c3ccc(Cl)s3)n2)cc1)N1CCC(N2CCCC2)CC1` has a remaining binding of 47% (binding, competition with immobilised ligand; 1 µM).
The remaining binding of `C=CC(=O)N1CCC(C(=O)NCC(=O)N2CCN(c3nc(-c4cnc(N)nc4C(F)F)nc(N4CCOCC4)n3)CC2)CC1` is reported as 80% (binding, competition with immobilised ligand; 1 µM).
With `COc1ccnn2ncc(-c3ccnc(N(C)C)n3)c12` the remaining binding was 81% (binding; 1 µM).
`COc1cccc(CNC(=O)c2nc3scc(COCc4ccc(C(=O)O)cc4)c3c(=O)[nH]2)c1` has a remaining binding of 69.5% (cell-free assay, competition with immobilised ligand; 1 µM).
`O=C(NCCCN1CCOCC1)c1ccc(Nc2nccc(-c3cc4ccccc4s3)n2)cc1` has a remaining binding of 82% (binding, competition with immobilised ligand; 1 µM).
With `Nc1ncc2c(n1)-c1c([nH]c3ccc(C#CC4CC4)cc13)CCCC2` the remaining binding was 97% (binding, competition with immobilised ligand; 1 µM).
`O=C(NCC1CCOCC1)c1n[nH]cc1NC(=O)c1c(F)cccc1F` has a remaining binding of 83% (binding, competition with immobilised ligand; 1 µM).
`F[C@@H]1CCN(c2nccc(-c3cnn4ncccc34)n2)C1` gave a remaining binding of 100% (binding; 1 µM).
`CNC(=O)[C@@H]1CC[C@@H](n2c(-c3ccc4cnccc4c3)nc3ccc(C(=O)NCc4cccc(C(N)=O)c4)cc32)C1` has a remaining binding of 100% (binding, competition with immobilised ligand; 1 µM).
The remaining binding of `C[C@@H]1CCN(c2nccc(-c3cnn4ncccc34)n2)C1` is reported as 83% (binding; 1 µM).
For `COCCOc1nc(-c2ccc(Cl)nc2)nc2c1CN(C(=O)c1ncn3ccccc13)CC2`, the remaining binding was 100% (cell-free assay, competition with immobilised ligand; 0.1 µM).
The remaining binding of `N[C@H]1CCN(c2nccc(-c3cnn4ncccc34)n2)C1` is reported as 87% (binding; 1 µM).
The remaining binding of `COc1cnc(Nc2cccc(S(N)(=O)=O)c2)nc1N1CCN(c2ccccc2)CC1` is reported as 80% (binding, competition with immobilised ligand; 1 µM).
`CN(C)c1ncc(F)c(-c2cnn3ncccc23)n1` has a remaining binding of 73% (binding; 1 µM).
For `Cc1cnc(Nc2ccc(C(=O)N3CCC(N4CCCC4)CC3)cc2)nc1-c1cc2ccccc2s1`, the remaining binding was 64% (binding, competition with immobilised ligand; 1 µM).
With `CCC(=N\O)/C(C)=C/c1ccc(F)cc1` the remaining binding was 100% (cell-free assay, competition with immobilised ligand; 1 µM).
With `C[C@@H](c1ccc(-n2cnc3c(N)ncnc32)cc1)N1CCc2nn(C)c(Cc3ccccc3)c2C1=O` the remaining binding was 90% (binding, competition with immobilised ligand; 0.1 µM).
The remaining binding of `O=C(O)[C@@H]1[C@@H](Cn2nnc3ccccc3c2=O)CC[C@H]1C(=O)c1ccc(OCCC2CCOCC2)cc1` is reported as 100% (cell-free assay, competition with immobilised ligand; 1 µM).
With `CCN1CCN(Cc2ccc(C(=O)Nc3ccc(C)c(Oc4ccc5c(c4)CC(=O)N5)c3)cc2C(F)(F)F)CC1` the remaining binding was 100% (binding, competition with immobilised ligand; 1 µM).
For `CC(=O)Nc1c(C(C)=O)c(=O)n(C)c2nc(-c3ccc(Cl)cc3Cl)c(-c3ccc(Cl)cc3)cc12`, the remaining binding was 89% (cell-free assay, competition with immobilised ligand; 1 µM).
For `CN(CCCC(F)(F)F)c1nccc(-c2cnn3ncccc23)n1`, the remaining binding was 100% (binding; 1 µM).
With `CN([C@@H]1CCc2c(CC(=O)O)c3ccccc3n2C1)S(=O)(=O)c1ccc(F)cc1` the remaining binding was 93% (cell-free assay, competition with immobilised ligand; 1 µM).
The remaining binding of `COc1ncc2cc3ccccc3nc2c1C#N` is reported as 100% (cell-free assay, competition with immobilised ligand; 5 µM).
